Data from ChEMBL document CHEMBL4513216, “Probing the Open Global Health Chemical Diversity Library for Multistage-Active Starting Points for Next-Generation Antimalarials” (ACS Infect Dis, 2020).

experiment: Toxicity liver stage against HepG2, at 10uM; format: cell-based; design: test concentration 10 uM, cell line HepG2-A16-CD81EGFP; settings: human, HepG2-A16-CD81EGFP cells; read-out: INHIBITION
How it was run: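 Uninfected HepG2-A16-CD81EGFP cells, 3 × 10^3 per well, 1536-well, plated on prespotted compound at 10 μM final, parasite-free screening media added to match infected plates; puromycin 10 μM positive, DMSO 0.5% negative; run in parallel with 48 h PbLuc assay at 37 °C, 5% CO2; viability by CellTiter-Glo luminescence, normalized to controls.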

Row | Compound | cytotoxicity at 10 µM
1 | Cc1cccc(OC2CCN(c3nc(N)nc4[nH]cnc34)CC2)c1 | 35.4%
2 | CC(C)Cc1ncc2c(n1)CN(c1nc(N(C)C)nc3c1CCCC3)C2 | 2.27%
3 | O=C(CNCC1(O)CCCN(Cc2cccc(F)c2F)C1=O)NC1CC1 (stereo not given) | -4.02%
4 | COCC(NC1CCSCC1)c1ccnn1C (stereo not given) | 13.5%
5 | CCCc1nc(N2CCCC3(CCNC3)C2)c2cnn(C)c2n1 (stereo not given) | -47.8%
6 | CCc1cn[nH]c1C1CCCN(C(=O)c2ncoc2C(C)C)C1 (stereo not given) | 1.86%
7 | O=C(CCc1nc2ccccc2[nH]1)NC1CCOC2(CCOCC2)C1 (stereo not given) | 9.64%
8 | Cn1ncc(N2CCOC(CCNC(=O)N3CCCCC3)C2)cc1=O (stereo not given) | -1.25%
9 | COc1ccccc1CC(=O)N1CCCC(c2nccn2CC(N)=O)C1 (stereo not given) | 12.9%
10 | Cc1cc(C)nc(CN(C)C(=O)c2ccccc2C2CCNC2)c1 (stereo not given) | 1.64%
11 | O=C(c1ccc(C2CCCN2)s1)N1CCC2(CCCO2)CC1 (stereo not given) | -7.13%
12 | Cc1ncsc1-c1nc(CC2CCN(C)CC2)nn1Cc1ccccc1 | 10.2%
13 | Cc1cccc(C(C(=O)NCc2csc(-c3ncccn3)n2)N(C)C)c1 (stereo not given) | 2.14%
14 | CN(C)CC1(O)CCCN(Cc2ccccc2OCC(=O)N(C)C)C1 (stereo not given) | -1.21%
15 | CCN(c1ccc(C(=O)N2CCC(C(N)=O)CC2)cc1)S(=O)(=O)CC | 11.6%
16 | COc1ccc(-c2cccc3c2OC(CN)C3)cc1F (stereo not given) | -51.4%
17 | Cc1nsc(NC(=O)NC2CCN(C)CC2)n1 | -10.7%
18 | Cc1ncsc1CCC(=O)N1CCCC[C@H](N(C)C)C1 | -22.5%
19 | CCn1ccnc1CN1C[C@@H](CN2CCCC2)[C@@H](CO)C1 | -9.96%
20 | CC(=O)c1ccc(OCC(C)O)cc1O (stereo not given) | -8.02%
21 | Cc1cc(-n2cncn2)n2ncnc2n1 | -4.05%
22 | CCOc1cccc(CNC2CCCN(Cc3noc(C)n3)C2)c1 (stereo not given) | -2.3%
23 | CCOCCN1CCN(Cc2coc(-c3cccc(F)c3)n2)CC1 | -2.87%
24 | CCOc1ccc(Cl)c(C(=O)N2CCCN(CC(N)=O)CC2)n1 | -1.26%
25 | O=C1COc2cc(C(=O)NS(=O)(=O)c3cccc(Cl)c3)ccc2N1 | -4.01%
26 | Cc1ccc(-c2nc(CNC3CCc4ncnn4C3)cs2)cc1 (stereo not given) | -9.27%
27 | O=C(NCCNc1cnccn1)N1CCCCCC1 | -3.33%
28 | CC(=O)NCCNC(=O)CNC1CCCN(c2ccc(C)nn2)C1 (stereo not given) | 3.47%

Row | Compound | cytotoxicity at 10 µM
29 | CCOc1ncccc1CNCc1c(C)nn(C)c1N(C)C | -1.35%
30 | CC(=O)N1CCCN(C(=O)c2cnn(-c3ccccc3Cl)c2)CC1 | -11.4%
31 | c1ccc2oc(CCCN3CCOC(Cn4cncn4)C3)nc2c1 (stereo not given) | 1.52%
32 | Cc1nn(C)c(C)c1NC(=O)CN1CCOC(Cn2cccn2)C1 (stereo not given) | -1.81%
33 | Cc1cncc(C(=O)N2CCCCC2c2nc(C)cs2)c1 (stereo not given) | -3.66%
34 | CCOc1ccccc1C(=O)NS(=O)(=O)c1ccc2c(c1)OCCCO2 | 5.04%
35 | CC(C)c1nc2c(n1C)CCN(Cc1nc(-c3ccsc3)no1)C2 | -6.46%
36 | Cc1cc(C2CCCN(C(=O)c3c(C)nn4cccnc34)C2)n[nH]1 (stereo not given) | -0.457%
37 | CCCn1nc2c(cc1=O)CN(CCCS(N)(=O)=O)CC2 | -2.48%
38 | Cc1cccc(CN2C(=O)C[C@@H]3[C@@H]2CCN3Cc2ccsc2)n1 | -6.63%
39 | COCCN1C[C@@H]2COC[C@@H](CC(=O)NCc3cccnc3)[C@@H]2C1 | 12%
40 | CCOc1ccccc1C(=O)N1CCCC1c1ncc2c(n1)CCNC2 (stereo not given) | 8.3%
41 | Cc1cc(C)cc(CN2C[C@H]3COC[C@H](N4CCN(C)CC4)[C@H]3C2)c1 | -93.7%
42 | c1coc(CN2CCO[C@H]3[C@H](OCC4CCCC4)CC[C@@H]32)c1 | 19.7%
43 | CN(C)C(=O)CO[C@H]1CN(Cc2ccc3c(c2)OCO3)[C@@H]2COC[C@H]12 | 5.9%
44 | C[C@@H]1CN(Cc2ccsc2)C[C@]12CCN(Cc1cccnc1)C2=O | 7.62%
45 | CCN(CC)S(=O)(=O)N1CC[C@H](c2ccccc2)[C@H]2NCCCC[C@H]21 | -39.5%
46 | CCCN1CCC(c2nc3ccc(-c4cccc(F)c4)cn3n2)CC1 | -125%
47 | Cc1ccoc1C(=O)N1CC[C@H]2[C@H](C[C@@H](CN3CCCC3)N2C)C1 | 4.42%
48 | CN(C)C(=O)c1cnc2n1CCN(Cc1cccnc1)C2 | -67%
49 | CN(C)c1ncc2c(n1)C1(CCN(CC3CC3)C1)COC2 (stereo not given) | -12.9%
50 | CN(Cc1ccccn1)C1CC2(CCN(Cc3ccccn3)CC2)C1 | -87%
51 | Cc1noc(C)c1CN1CCOCC12CCN(c1ncccn1)CC2 | -104%
52 | CN1CCCN(C(=O)c2cc(-c3cc[nH]n3)n3ccccc23)CC1 | 11%
53 | Fc1cccc(-c2nnn3c2COCC(CNCc2nccs2)C3)c1 (stereo not given) | -112%
54 | CN1C(=O)[C@@H]2CC[C@H]1CN(Cc1cccc(OCc3ccccn3)c1)C2 | 5.52%
55 | CC(C)Cn1cc2nc(N3CCCC3)[nH]cc-2c1=O | 9.6%
